Results published in PMC5776435 (Iranian Journal of Basic Medical Sciences, 2018).
Values after ≈ are worked out from the molar mass of the structure shown.

How the values were obtained:
HepG2 cells = test: MTT assay, cytotoxicity on HepG2 cells; format: cell-based, human
In short: (§1)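 Cells were grown in RPMI 1640 with 10% FBS and penicillin/streptomycin at 37 °C, 5% CO2, and seeded for 24 hr. They were exposed 6 hr to peptide (1.25–100 µg/ml for IC50; 10 µg/ml for viability). MTT (5 mg/ml stock in PBS) was then added for 4 hr at 37 °C, formazan dissolved in DMSO for 30 min, and A570 read. 5-Fluorouracil served as positive control and DMSO as blank. Triplicates were run; IC50 is the mean ± SD of three experiments.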

HT-29 cells = test: MTT assay, cytotoxicity on HT-29 cells; format: cell-based, human
In short: as §1

[1] = MTT assay, 10 µg/ml of each peptide, 6 hr, control = 100

`O=c1[nH]cc(F)c(=O)[nH]1` [5-Fluorouracil] was tested, and the IC50 (HepG2 cells; Homo sapiens, HepG2, 6 h, read-out: IC50 cell line HepG2) was 3.16 µg/mL (≈ 24.3 µM), the “Viability percentage (HepG2), MTT assay” value (HepG2 cells; [1]) was 3.22% and the IC50 (HT-29 cells; Homo sapiens, HT-29, 6 h, read-out: IC50 cell line HT-29) was 6.08 µg/mL (≈ 46.7 µM). The “Viability percentage (HT-29), MTT assay” value (HT-29 cells; [1]) was 9.28%.
